From ChEMBL document CHEMBL3785056, “New imidazoquinoxaline derivatives: Synthesis, biological evaluation on melanoma, effect on tubulin polymerization and structure-activity relationships” (Bioorg Med Chem, 2016)
The source made the active and inactive calls. No cut-off for these calls is given here.

Key:
A-375 [1] = experiment: Cell cycle arrest in human A375 cells assessed as effect on number of cells at S phase after 24 hrs by propidium iodide staining based flow cytometric analysis; assay type: functional
In short: (§1)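 A375 cells treated 24 h, washed in PBS and pelleted at 400g, 4 °C. Pellet lysed in ice-cold hypotonic solution (PI 25 µg/ml, 0.1% trisodium citrate, RNase A, 0.1% Triton X-100) and held overnight on ice. DNA content read by flow cytometry, giving G0/G1, S and G2/M percentages.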

A-375 [2] = experiment: Cell cycle arrest in human A375 cells assessed as accumulation of cells at G2/M phase after 24 hrs by propidium iodide staining based flow cytometric analysis; assay type: functional; in short: as §1
Tubulin (Sus scrofa) = Tubulin (Sus scrofa) (UniProt P02554+P02550); experiment: Inhibition of pig brain tubulin polymerization at 5 uM by spectrophotometric analysis
In short: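 Compound 5 µM final, DMSO as negative control. Polymerization at 37 °C followed by turbidity at 350 nm, with ice added after 45 min to check depolymerization. Given as % inhibition from three independent experiments.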

A-375 [3] = experiment: Cell cycle arrest in human A375 cells assessed as effect on number of cells at G0/G1 phase after 24 hrs by propidium iodide staining based flow cytometric analysis; assay type: functional; in short: as §1
A-375 [4] = experiment: Antiproliferative activity against human A375 cells assessed as cell growth inhibition after 96 hrs by MTT assay; assay type: functional, cell-based; settings: A-375, 96 h
In short: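 A375 cells in RPMI-1640 with 10% heat-inactivated FBS, 37 °C, 5% CO2, seeded 5000 cells/well and attached overnight. Exposed 96 h to […] in 1% DMSO/medium. MTT read at 570 nm after isopropanol/HCl solubilization. Survival given as % of vehicle control. IC50 taken from sigmoidal dose-response curves, at least three experiments in triplicate.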

Chain of Tubulin (Sus scrofa) (P02550 whole entry, looked up): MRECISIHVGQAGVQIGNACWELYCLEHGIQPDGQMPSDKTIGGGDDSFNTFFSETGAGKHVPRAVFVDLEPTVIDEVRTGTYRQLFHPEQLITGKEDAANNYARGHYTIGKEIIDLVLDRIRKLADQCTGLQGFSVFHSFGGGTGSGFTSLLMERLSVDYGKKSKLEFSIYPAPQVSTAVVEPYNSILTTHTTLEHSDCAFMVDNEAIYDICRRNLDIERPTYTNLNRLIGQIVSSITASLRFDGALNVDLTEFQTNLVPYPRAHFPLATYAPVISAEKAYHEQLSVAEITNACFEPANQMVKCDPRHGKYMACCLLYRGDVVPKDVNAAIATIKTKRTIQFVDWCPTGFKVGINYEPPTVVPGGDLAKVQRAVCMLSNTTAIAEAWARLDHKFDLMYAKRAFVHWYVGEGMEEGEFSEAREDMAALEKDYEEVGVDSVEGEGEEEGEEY
Chain of Tubulin (Sus scrofa) (P02554 whole entry, looked up): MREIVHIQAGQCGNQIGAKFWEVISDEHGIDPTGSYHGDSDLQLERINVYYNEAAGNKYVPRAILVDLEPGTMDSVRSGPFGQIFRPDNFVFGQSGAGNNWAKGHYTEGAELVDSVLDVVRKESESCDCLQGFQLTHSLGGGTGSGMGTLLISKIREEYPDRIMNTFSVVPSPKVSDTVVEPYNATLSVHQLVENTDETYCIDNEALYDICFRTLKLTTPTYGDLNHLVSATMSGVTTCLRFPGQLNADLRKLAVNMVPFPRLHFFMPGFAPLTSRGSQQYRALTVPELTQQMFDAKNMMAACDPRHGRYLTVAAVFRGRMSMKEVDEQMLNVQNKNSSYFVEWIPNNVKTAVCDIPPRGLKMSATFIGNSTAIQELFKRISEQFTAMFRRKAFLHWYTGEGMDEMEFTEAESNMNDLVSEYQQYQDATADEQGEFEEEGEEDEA

inhibition (Tubulin (Sus scrofa)) | IC50 (A-375 [4]) [nM] | SMILES | Activity (A-375 [1]) | Activity (A-375 [2]) | Activity (A-375 [3])
84% |  | CNc1nc2ccccc2n2c(-c3cccc(OC)c3)cnc12 | Dose-dependent effect | Dose-dependent effect | Dose-dependent effect
inactive | 5900 | CNc1nc2ccccc2n2c(-c3cccc(OC)c3OC)cnc12 |  |  | 
99% |  | CNc1nc2ccccc2n2c(-c3ccc(OC)cc3)cnc12 | Dose-dependent effect | Dose-dependent effect | Dose-dependent effect
inactive | 1250 | CNc1nc2ccccc2n2c(-c3cccc(O)c3)cnc12 |  |  | 
inactive | 1800 | CNc1nc2ccccc2n2c(-c3cc(OC)c(OC)c(OC)c3)cnc12 |  |  | 
90% | 77 | CNc1nc2ccccc2n2c(-c3cccc(OC)c3O)cnc12 |  |  | 
98.5% | 220 | CNc1nc2ccccc2n2c(-c3cc(OC)cc(OC)c3)cnc12 | Dose-dependent effect | Dose-dependent effect | Dose-dependent effect
inactive |  | CNc1nc2ccccc2n2c(-c3ccccc3OC)cnc12 |  |  | 
inactive | 1500 | CNc1nc2ccccc2n2c(-c3ccc(OC)c(OC)c3OC)cnc12 |  |  | 
3% | 1200 | CNc1nc2ccccc2n2c(-c3cc(OC)ccc3OC)cnc12 |  |  | 
inactive | 2300 | CNc1nc2ccccc2n2c(-c3c(OC)cc(OC)cc3OC)cnc12 |  |  | 
63% | 300 | CNc1nc2ccccc2n2c(-c3ccc(OC)c(OC)c3)cnc12 |  |  | 
41% | 200 | COc1cccc(-c2cnc3c(N)nc4ccccc4n23)c1 |  |  | 
11.3% | 2400 | Nc1nc2ccccc2n2c(-c3cccc(O)c3)cnc12 |  |  | 

SMILES | inhibition (Tubulin (Sus scrofa)) | IC50 (A-375 [4]) [nM] | Activity (A-375 [1]) | Activity (A-375 [2]) | Activity (A-375 [3])
COc1cc2c(c(OC)c1OC)-c1ccc(OC)c(=O)cc1[C@@H](NC(C)=O)CC2 [COLCHICINE] |  | 10 |  |  | 
